Columns and labels:
Assay type in all cases: functional
Rattus norvegicus [1] = assay: Antiallergic activity is evaluated for its ability to inhibit reaginic passive cutaneous anaphylaxis (PCA) in rats dosed at 0.5 mg/kg intravenously; conditions: route intravenous
Summary of the method: (§1)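 Antiserum dilutions were injected intradermally at several back sites. 48 h later, rats were challenged i.v. with 1 mg ovalbumin in 1 mL saline containing 0.25% Evans blue. Diameter was plotted against relative antiserum concentration, and the least-squares line was extrapolated to zero antiserum. Groups of five animals were used.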

Rattus norvegicus [2] = assay: Antiallergic activity is evaluated for its ability to inhibit reaginic passive cutaneous anaphylaxis (PCA) in rats dosed at 5 mg/kg intravenously; conditions: ip, in the assay text read “intraperitoneally” for “intravenously”; summary of the method: as §1
Rattus norvegicus [3] = assay: Antiallergic activity is evaluated for its ability to inhibit reaginic passive cutaneous anaphylaxis (PCA) in rats dosed intravenously; conditions: iv; summary of the method: as §1
Rattus norvegicus [4] = assay: Antiallergy activity is evaluated for its ability to inhibit passive cutaneous anaphylaxis (PCA) in rats, dosed perorally; conditions: po; summary of the method: as §1
Rattus norvegicus [5] = assay: Antiallergic activity is evaluated for its ability to inhibit reaginic passive cutaneous anaphylaxis (PCA) in rats dosed perorally; conditions: po; summary of the method: as §1
Rattus norvegicus [6] = assay: Antiallergic activity is evaluated for its ability to inhibit reaginic passive cutaneous anaphylaxis (PCA) in rats dosed intravenously; Value ranges from 1-2; conditions: iv; summary of the method: as §1

`COc1ccc2nc3ccc(C(=O)O)nn3c(=O)c2c1` was tested, and the inhibition in vivo at 0.5 mg/kg (Rattus norvegicus [1]) was 8%.

`Cc1ccc2c(=O)n3nc(C(=O)O)ccc3nc2c1` showed an inhibition in vivo at 0.5 mg/kg (Rattus norvegicus [1]) of 32%.

With `O=C(O)c1ccc2nc3ccc(Cl)nn3c(=O)c2c1` the inhibition in vivo at 5 mg/kg (Rattus norvegicus [2]) was 0%.

`O=C(O)c1ccc2nc3ccc(Cl)cc3c(=O)n2n1` showed an inhibition in vivo at 0.5 mg/kg (Rattus norvegicus [1]) of 91%.

`O=C(O)c1ccc2nc3cc4ccccc4cc3c(=O)n2n1` was tested, and the inhibition in vivo at 0.5 mg/kg (Rattus norvegicus [1]) was 36%.

Work on `O=C(O)c1ccc2nc3ccccc3c(=O)n2n1` yielded an inhibition in vivo at 0.5 mg/kg (Rattus norvegicus [1]) of 76%.

`COC(=O)c1ccc2nc3ccc(Cl)nn3c(=O)c2c1` showed an inhibition in vivo at 5 mg/kg (Rattus norvegicus [2]) of 6%.

In the case of `O=C(O)c1ccc2c(=O)n3nc(Cl)ccc3nc2c1`, the inhibition in vivo at 5 mg/kg (Rattus norvegicus [2]) is reported as 0%.

`Cc1ccc2nc3ccc(C(=O)O)nn3c(=O)c2c1` was tested, and the inhibition in vivo at 0.5 mg/kg (Rattus norvegicus [1]) was 0%.

`Cc1ccc2nc3ccc(C(=O)O)cn3c(=O)c2c1` gave an ED50 (Rattus norvegicus [3]) of 0.05 mg/kg and an ED50 (Rattus norvegicus [4]) of 0.7 mg/kg.

Compound `COC(=O)c1ccc2c(=O)n3nc(Cl)ccc3nc2c1` has an inhibition in vivo at 5 mg/kg (Rattus norvegicus [2]) of 0%.

Compound `O=C1c2ccccc2S(=O)(=O)c2cc(-c3nn[nH]n3)ccc21` [DOXANTRAZOLE] has an ED50 (Rattus norvegicus [3]) of 1 mg/kg and an ED50 (Rattus norvegicus [5]) of 5 mg/kg.

`O=C([O-])c1cc(=O)c2c(OCC(O)COc3cccc4oc(C(=O)[O-])cc(=O)c34)cccc2o1.[Na+].[Na+]` [CROMOLYN SODIUM] showed an ED50 (Rattus norvegicus [6]) of 1 mg/kg.
